MrgX1 ag: agonists of human MrgX1 receptor; Q96LB2; MrgX1-HEK293 cells, Fluo-4 calcium fluorescence, agonist mode; hits give high values; B-score at 10 µM; 310,000 tested, 0.44% active; AID 588627;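 active = calcium response B-score plate-corrected fluorescence ratio at least 3 library SD, with starting fluorescence B-score inside 5 SD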
Target sequence (Q96LB2 whole entry, looked up): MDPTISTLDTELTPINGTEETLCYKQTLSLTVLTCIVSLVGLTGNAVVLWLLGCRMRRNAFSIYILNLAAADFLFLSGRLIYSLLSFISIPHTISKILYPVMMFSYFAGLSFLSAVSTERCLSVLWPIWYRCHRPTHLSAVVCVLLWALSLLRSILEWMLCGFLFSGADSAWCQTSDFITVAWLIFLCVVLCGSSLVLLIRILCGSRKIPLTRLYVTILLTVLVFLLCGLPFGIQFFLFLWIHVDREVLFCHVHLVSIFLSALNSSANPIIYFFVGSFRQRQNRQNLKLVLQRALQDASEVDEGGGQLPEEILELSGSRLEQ
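Material: HEK293 cells stably expressing human MrgX1 receptor | Quantity: 15,000 cells per well | Times: Cells plated overnight, dye loaded 0.5 h 37 °C, 0.5 h room temperature | Measured by: Kinetic Fluo-4 NW fluorescence of intracellular calcium | Control set: Positive and negative controls per plate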
MrgX1 antagonist: human MrgX1 receptor antagonism, primary screen. MRGX1-HEK293 calcium flux, Fluo-4, BAM8-22 antagonism; hits give low values. B-score at 10 µM. 310,000 tested, 1.3% active;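 active = calcium-response B-score plate-corrected more than 3 library SD below zero, starting fluorescence within 5 deviations, no agonist response on first addition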;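 also: peak minus trough fluorescence over baseline after final BAM8-22 challenge near maximal dose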
RGS4 block: human RGS4 inhibition. P49798. HEK293 M3R/RGS4 inducible, Fluo-4 calcium flux; hits give high values; triggered by carbachol at its EC20. B-score at 10 µM. 310,000 tested, 0.45% active. AID 463165;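 active = B-score, a plate-corrected calcium signal, over three deviations above library mean, with baseline fluorescence within five deviations of library mean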;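 also: RGS4 expression induced by doxycycline in cells with stable M3 receptor; B-score is computed from the integrated fluorescence ratio over baseline after carbachol; higher B-score means a larger calcium signal and so more RGS4 inhibition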
Target sequence (P49798 whole entry, looked up): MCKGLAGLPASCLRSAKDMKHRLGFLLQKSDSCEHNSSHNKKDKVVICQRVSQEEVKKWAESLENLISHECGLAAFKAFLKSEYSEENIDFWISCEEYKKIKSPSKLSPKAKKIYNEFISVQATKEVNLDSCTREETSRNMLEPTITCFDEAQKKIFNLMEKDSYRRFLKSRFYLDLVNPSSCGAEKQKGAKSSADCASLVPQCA
RGS4 pot: potentiators or activators of RGS4 | HEK293 M3R/inducible RGS4, carbachol calcium flux Fluo4; hits give low values | 310,000 tested, 0.92% active | B-score at 10 µM;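 active = B-score of the integrated calcium signal more than 4 SD below the library mean, with starting fluorescence not abnormally high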;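 also: negative B-score means reduced calcium response which marks RGS4 activation or potentiation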
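test system = M3R-expressing HEK293 line, RGS4 induced by doxycycline | probe or stimulus = carbachol at ECmax as muscarinic agonist stimulus | timing = dye loading 30 min 37 °C, buffer rest 30 min RT | signal = calcium dye Fluo4 fluorescence | evaluation = B score from integrated fluorescence ratio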
MrgX1 allo act: human MrgX1 positive allosteric modulation, primary screen. Q96LB2. MrgX1-HEK293, Fluo-4 calcium flux, FDSS; hits give high values. B-score at 10 µM. 310,000 tested, 0.63% active. AID 588675;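 active = plate-corrected calcium response at least 3 library SD above typical, normal starting fluorescence, not activating the receptor alone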;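 also: compound read alongside a low EC10 to EC30 dose of BAM8-22 agonist; peak minus trough fluorescence over baseline measured at the second addition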
MrgX1 ant reconf: reconfirmed antagonist of human MrgX1 receptor signaling; shares compounds with MrgX1 antagonist; 2,300 tested, 19% active; MrgX1-HEK293, BAM8-22 calcium flux, Fluo-4; hits give low values; remaining BAM8-22 calcium response % of control (hits give low values), % at 10 µM; AID 602420;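 active = remaining agonist calcium response no higher than 100% minus 3 SD of agonist-only control wells, with starting fluorescence near control levels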;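 also: agonist BAM8-22 given at a near maximal EC90 to ECmax level; peak minus minimum fluorescence divided by baseline after agonist addition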
HEK293 Ca flux: counter-screen for MrgX1 antagonists: effect in parental HEK293 cells. shares compounds with MrgX1 antagonist. Fluo-4 calcium fluorescence, FDSS. fluorescence ratio F(max-min)/F0 at 10 µM. 4,000 tested, 2% active. AID 624111;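 active = duplicate-averaged calcium fluorescence ratio at least three times the standard deviation of buffer wells, a nonspecific response in parental cells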
HEK293 Ca counter: MrgX1 allosteric activator counter-screen hit in parental HEK293 cells; shares compounds with MrgX1 antagonist; parental HEK293 calcium flux, Fluo-4 fluorescence ratio; hits give high values; AID 624114; fluorescence ratio F(max-min)/F0 at 10 µM; 4,000 tested, 0.4% active;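 active = calcium fluorescence ratio, averaged over duplicates, at least 3 SD of the buffer-well ratio, meaning a nonspecific response in receptor-free cells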;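 also: untransfected parental HEK293 lacking MrgX1 used as counterscreen for MrgX1 allosteric activators; fluorescence change taken during the second addition on a kinetic imager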
HEK293 Ca cntr2: activity in parental HEK293 cells lacking MrgX1 receptor | shares compounds with MrgX1 antagonist | Fluo-4 calcium fluorescence (FDSS); hits give high values | fluorescence ratio F(max-min)/F0 at 10 µM | 4,000 tested, 8.7% active | AID 624115;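 active = calcium fluorescence ratio at least three times the spread of buffer wells, meaning a non-specific response in parental cells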
* = called active by the depositor; i = inactive; . = no result given; ! = repeats disagree. In the library only some 3.5% were active in any assay of this set; here they are far more common.

SMILES	MrgX1 ag	MrgX1 antagonist	RGS4 block	RGS4 pot	MrgX1 allo act	MrgX1 ant reconf	HEK293 Ca flux	HEK293 Ca counter	HEK293 Ca cntr2
O=C(Oc1cccc(-n2cnnn2)c1)c1ccco1	i	-6.53*	i	i	i	78.6%*	i	i	i
O=C(CCNC(=O)c1ccc(Br)cc1)NCc1ccncc1	i	-6.12*	i	i	i	i	i	i	i
Cc1cccc2sc(NNC(=O)c3cc(=O)c4ccccc4o3)nc12	i	i	i	i	i	.	.	.	.
O=C(CCn1c(=O)c2cccn2c2cccnc21)N1CCN(c2cccc(Cl)c2)CC1	i	i	i	i	i	.	.	.	.
N#CCC(=O)N/N=C/c1ccc(Sc2nc3ccccc3s2)o1	i	i	i	i	i	.	.	.	.
Cc1oc(-c2cccs2)nc1CN1CCN(CC(C)C)C(CCO)C1 (stereo unspecified)	i	-4.53*	i	i	i	i	i	i	i
CC(=O)Nc1ccc(N/C(N)=N/c2nc(C)cc(C)n2)cc1	i	i	i	i	i	.	.	.	.
COC(/C=C/Nc1ccc(Br)cc1)=C(C#N)C#N	i	i	i	i	i	.	.	.	.
COc1ccc(CNC(=O)C(C)N2C(=O)COc3ccc(C)cc32)c(OC)c1 (stereo unspecified)	i	i	i	i	i	.	.	.	.
C=CCNC(=O)c1ccc(C2SCC(=O)N2Cc2ccccc2)cc1 (stereo unspecified)	i	i	i	i	i	.	.	.	.
Cc1cc(NC(=S)Nc2cccnc2)ccc1Br	i	-5.24*	i	i	i	85.6%*	i	i	i
CCn1c(SCC(=O)c2ccc3c(c2)OCCO3)nnc1C(C)C	i	-4.65*	.	.	i	i	i	i	i
CN1c2cccc3cccc(c23)N(C)C1c1cccs1	i	i	i	i	i	.	.	.	.
CCc1ccc(S(=O)(=O)/N=C2\C=CC(=O)c3ccccc32)cc1	i	i	i	i	i	.	.	.	.
COc1ccc(Br)cc1C(=O)Nc1ccc(Cc2ccncc2)cc1	i	i	i	i	i	.	.	.	.
COc1ccc(NC(=O)CSc2nnc(CN3CCOCC3)n2C)cc1Cl	i	-7.05*	i	i	i	i	i	i	i
O=C(CCNC(=O)c1ccc(Cl)cc1)NCc1cccc(C(F)(F)F)c1	i	-10.1*	i	i	i	i	i	i	i
O=C(CCc1ccccc1)Nc1cc(C(F)(F)F)ccc1Cl	i	-4.51*	i	i	i	i	i	i	i
Cc1ccc(SCC(=O)OC(C)C(=O)NCc2ccccc2)cc1C (stereo unspecified)	i	i	i	i	i	.	.	.	.
CC(=O)NC1C(=O)N(CCN2CCOCC2)c2ccc(Cl)cc21 (stereo unspecified)	i	-8.71*	i	i	i	i	i	i	i
COC(=O)c1cc(OC)c(OC)cc1NC(=S)N1CCCCC1	i	-6.76*	i	i	i	i	i	i	i
O=[N+]([O-])c1ccc(/C=N/Nc2nc(NCc3ccccc3)nc(N3CCOCC3)n2)cc1	i	i	i	i	i	.	.	.	.
O=C1C=C(NCCOC23CC4CC(CC(C4)C2)C3)C2(CCCCC2)O1	i	i	i	i	i	.	.	.	.
CCc1cc(=O)[nH]c(SCc2ccc(C)cc2)n1	i	-4.69*	i	i	i	i	i	i	i
CCC(C)(C)n1nnnc1C(c1cc2cc3c(cc2[nH]c1=O)OCO3)N1CCCCC1 (stereo unspecified)	i	-5.86*	i	i	i	i	i	i	i
SMILES	MrgX1 ag	MrgX1 antagonist	RGS4 block	RGS4 pot	MrgX1 allo act	MrgX1 ant reconf	HEK293 Ca flux	HEK293 Ca counter	HEK293 Ca cntr2
CC(C)NC(=O)NC(=O)COC(=O)c1ccc([N+](=O)[O-])cc1Cl	i	i	i	i	i	.	.	.	.
CSC(=Nc1ccc(Cl)cc1)N[n+]1ccccc1	i	i	i	i	i	.	.	.	.
CN1CCOCCOCCN(C)C1=O	i	-4.59*	i	i	i	i	i	i	i
CCN(CC)CCCNC(=O)c1ccc2c(SCC(=O)O)c3c(nc2c1)CCC3	i	i	i	i	i	.	.	.	.
O=C(c1cc(-c2ccccn2)nc2ccc(Br)cc12)N1CCN(S(=O)(=O)c2ccccc2)CC1	i	-6.7*	i	i	i	i	i	i	i
COC(=O)c1cc(C#N)c(OC)nc1C	i	-5.14*	i	i	i	i	i	i	i
N/C(=N\N=C\c1cccs1)SC1CC(=O)N(c2ccc(Br)cc2)C1=O (stereo unspecified)	i	i	i	i	i	.	.	.	.
O=C1/C(=C\c2ccccn2)SC(=S)N1Nc1ncc(C(F)(F)F)cc1Cl	i	i	i	i	i	.	.	.	.
Fc1ccc(C(c2nnnn2Cc2cccs2)N2CCN(C3CCCC3)CC2)cc1 (stereo unspecified)	i	-7.06*	i	i	i	i	i	i	i
Cn1c(-c2ccccn2)[n+](C)c2ccccc21	i	i	i	i	i	.	.	.	.
CC(=O)c1c[nH]c2ccc(C)cc2c1=O	i	-4.93*	i	i	i	69.9%*	i	i	i
CCOCCCNc1ccc(N2C(=O)C3CCCCC3C2=O)cc1[N+](=O)[O-] (stereo unspecified)	i	i	i	i	i	.	.	.	.
CNc1nc(N)c(C(=O)C23CC4CC(CC(C4)C2)C3)s1	i	i	i	i	i	.	.	.	.
CCCCC(=O)NC1=C(C(=O)OC)SCC1	i	-4.85*	i	i	i	i	i	i	i
CN1CCN(C(CNC(=O)C(=O)NC2CCCCC2)c2ccc(F)cc2)CC1 (stereo unspecified)	i	i	i	i	i	.	.	.	.
